We go through 15 compounds from ChEMBL document CHEMBL5325487, “Suramin analogues protect cartilage against osteoarthritic breakdown by increasing levels of tissue inhibitor of metalloproteinases 3 (TIMP-3) in the tissue” (Bioorg Med Chem, 2023).

Data set [1] deals with T1, Metalloproteinase inhibitor 3 (Homo sapiens, UniProt P35625).
T1 sequence (P35625 whole entry): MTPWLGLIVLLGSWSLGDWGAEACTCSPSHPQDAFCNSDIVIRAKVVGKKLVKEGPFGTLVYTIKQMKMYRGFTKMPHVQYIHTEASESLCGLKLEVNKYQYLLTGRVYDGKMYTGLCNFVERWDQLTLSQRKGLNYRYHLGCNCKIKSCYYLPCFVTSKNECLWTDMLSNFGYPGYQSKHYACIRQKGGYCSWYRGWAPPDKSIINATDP
The data set can be described thus: Binding affinity to FLAG-tagged human TIMP3 expressed in HEK293 cells assessed as dissociation constant. It counts as cell-based.

Data set [2] is described as follows: Induction of TIMP3 protein level in human HTB-94 cells at 100 ug/ml incubated for 36 hrs by slot blotting analysis relative to suramin. The class given is functional, SW1353. Particulars: dose 100 µg/ml. In outline: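 Serum-free 36 h treatment (100 μg/mL) of HTB94 cells (5×10^5/well). TCA-concentrated conditioned medium was slot-blotted onto nitrocellulose and probed with rabbit anti-TIMP-3 and an IRDye 800CW secondary, then imaged by infrared fluorescence. Pixel volume is expressed relative to 100 μg/mL suramin samples on the same blot (100%). n = 3, mean ± SD.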

Data set [3] is filed under the species Sus scrofa. The data set can be described thus: Inhibition of cartilage degradation in porcine cartilage explants assessed as inhibition of IL-1beta-induced aggrecan release at 100 ug/ml measured after 3 days by DMMB assay. Particulars: Cartilage tissue, dose 100.0 µg/ml, time 3.0 day. The class given is functional, tissue-based. In outline:
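Porcine metacarpophalangeal cartilage explants (3–9-month-old pigs), rested 48 h after dissection, were washed and treated 72 h with IL-1β (10 ng/mL) plus 100 μg/mL analogue. Medium was DMEM with 0.1% FCS, amphotericin B and 10 mM HEPES. Aggrecan released into the medium was measured by DMMB assay. n = 3 biological × 2 technical replicates, mean ± SD.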

The subject of data set [4] is SW1353. The data set can be described thus: Cytotoxicity against human HTB-94 cells assessed as cell viability at 100 ug/ml measured after 36 h by MTS assay.
Data set [5] can be described thus: Induction of TIMP3 protein level in human HTB-94 cells incubated for 36 hrs by slot blotting analysis relative to 100 ug/ml suramin. Particulars: SW1353, 36 h. The class given is functional, cell-based. The procedure, abridged:
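Dose-response over 0–250 μg/mL for 36 h in serum-free DMEM using HTB94 cells (5×10^5/well). TIMP-3 in TCA-concentrated medium was measured by slot blot with anti-TIMP-3/IRDye 800CW detection, normalised to 100 μg/mL suramin on each blot. EC50 was fitted with a one-site specific binding model. n = 3, mean ± SD.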

Data set [6] deals with SW1353. The data set can be described thus: Induction of TIMP3 protein level in human HTB-94 cells at 100 ug/ml incubated for 36 hrs by Western blotting analysis. The class given is functional, cell-based. Particulars: dose 100.0 µg/ml. In outline:
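HTB94 cells (5×10^5/well) washed in serum-free DMEM and treated 36 h with 100 μg/mL in serum-free DMEM. Conditioned medium was TCA-precipitated and run on non-reducing 15% SDS-PAGE, then transferred to PVDF. TIMP-3 was detected with rabbit anti-TIMP-3 and an IRDye 800CW secondary by infrared imaging. Values are expressed as % of 100 μg/mL suramin-treated samples on the same blot. n = 3, mean ± SD.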

Data set [7] in a line: Cytotoxicity against porcine Chondrocyte assessed cell number at 100 ug/ml incubated for 3 days by MTS assay. Particulars: pig, 72 h, dose 100 µg/ml, time 3 day. The class given is toxicity, cell-based, Sus scrofa. In outline:
(§1)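 Primary porcine chondrocytes, released by pronase E then type II collagenase digestion of cartilage and plated at 10^4/well, were washed in serum-free DMEM. They were exposed to 100 μg/mL analogue, with or without IL-1β (10 ng/mL), for 3 days. Cell number was read by MTS against a twice freeze/thawed control. n = 3 biological replicates, mean ± SD.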

Data set [8] has as its system SW1353. The data set can be described thus: Effect on ADAMTS5 mRNA level in human HTB-94 cells at 50 to 200 ug/ml incubated for 36 hrs by RT-qPCR analysis. The class given is functional, cell-based. Particulars: dose 50-200 µg/ml. In outline:
(§2)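 HTB94 cells (5×10^5/well) plated overnight, washed three times, then treated with analogue (50–200 μg/mL) in serum-free DMEM for 36 h. RNA was isolated and transcripts quantified by RT-qPCR (ΔΔCt), normalised to RN18S1 and to untreated cells. n = 3, mean ± SD.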

Data set [9] deals with SW1353. The data set can be described thus: Effect on LRP1 mRNA level in human HTB-94 cells at 50 to 200 ug/ml incubated for 36 hrs by RT-qPCR analysis. Particulars: dose 50-200 µg/ml. The class given is functional, cell-based. In outline: as §2
The subject of data set [10] is SW1353. The data set can be described thus: Effect on MMP13 mRNA level in human HTB-94 cells at 50 to 200 ug/ml incubated for 36 hrs by RT-qPCR analysis. The class given is functional, cell-based. Particulars: dose 50-200 µg/ml. The procedure, abridged:
as §2

Data set [11] deals with SW1353. The data set can be described thus: Effect on ADAMTS4 mRNA level in human HTB-94 cells at 50 to 200 ug/ml incubated for 36 hrs by RT-qPCR analysis. It counts as functional, cell-based. Particulars: dose 50-200 µg/ml. In outline: as §2
The subject of data set [12] is SW1353. The data set can be described thus: Effect on TIMP3 mRNA level in human HTB-94 cells at 50 to 200 ug/ml incubated for 36 hrs by RT-qPCR analysis. It counts as functional, cell-based. Particulars: dose 50-200 µg/ml. The procedure, abridged:
as §2

Data set [13] can be described thus: Cytotoxicity against porcine Chondrocyte assessed cell number at 100 ug/ml incubated for 3 days in presence of IL-1beta by MTS assay. The class given is toxicity, cell-based, Sus scrofa. Particulars: pig, 72 h, dose 100 µg/ml, time 3 day. The procedure, abridged: as §1

pEC50, pKd: −log10 of the molar value. The source made the active and inactive calls. The rule behind the calls is not given here.

As to `O=C(Nc1cccc(C(=O)Nc2cc(S(=O)(=O)O)cc3ccc(S(=O)(=O)O)cc23)c1)Nc1cccc(C(=O)Nc2cc(S(=O)(=O)O)cc3ccc(S(=O)(=O)O)cc23)c1`, the pKd in [1] was less than 7.00.

Consider `O=C(Nc1cccc(C(=O)Nc2ccc(C(=O)Nc3cc(S(=O)(=O)O)cc4cc(S(=O)(=O)O)cc(S(=O)(=O)O)c34)cc2)c1)Nc1cccc(C(=O)Nc2ccc(C(=O)Nc3cc(S(=O)(=O)O)cc4cc(S(=O)(=O)O)cc(S(=O)(=O)O)c34)cc2)c1`, for which the Activity is -50% in data set [2] and “Non-Toxic” in data set [4]. The inhibition result in data set [3] was “Active”.

As for `O=C(Nc1ccc(C(=O)Nc2ccc(C(=O)Nc3ccc(S(=O)(=O)O)c4cc(S(=O)(=O)O)cc(S(=O)(=O)O)c34)cc2)cc1)Nc1ccc(C(=O)Nc2ccc(C(=O)Nc3ccc(S(=O)(=O)O)c4cc(S(=O)(=O)O)cc(S(=O)(=O)O)c34)cc2)cc1`, the negative-log EC50 (pEC50) in data set [5] was 4.77.

As to `Nc1ccc(C(=O)Nc2ccc(C(=O)Nc3cc(S(=O)(=O)O)cc4cc(S(=O)(=O)O)cc(S(=O)(=O)O)c34)cc2)cc1`, in data set [6], the outcome was inactive.

With `O=C(Nc1ccc(C(=O)Nc2cc(S(=O)(=O)O)cc3cc(S(=O)(=O)O)cc(S(=O)(=O)O)c23)cc1)c1ccc([N+](=O)[O-])cc1`, the outcome in [6] was inactive.

As to `Cc1ccc(C(=O)Nc2ccc(P(=O)(O)O)cc2P(=O)(O)O)cc1NC(=O)c1cccc(NC(=O)Nc2cccc(C(=O)Nc3cc(C(=O)Nc4ccc(P(=O)(O)O)cc4P(=O)(O)O)ccc3C)c2)c1`, the pKd in data set [1] was less than 7.00.

As to `O=C(Nc1cc(S(=O)(=O)O)cc2cc(S(=O)(=O)O)cc(S(=O)(=O)O)c12)c1ccc([N+](=O)[O-])cc1`, the result in data set [6] was inactive.

For `O=C(Nc1cc(C(=O)Nc2ccc(S(=O)(=O)O)cc2)cc(C(=O)Nc2ccc(S(=O)(=O)O)cc2)c1)Nc1cc(C(=O)Nc2ccc(S(=O)(=O)O)cc2)cc(C(=O)Nc2ccc(S(=O)(=O)O)cc2)c1`, the pKd in data set [1] is 8.16.

As to `O=C(Nc1ccc(C(=O)Nc2ccc(C(=O)Nc3cc(S(=O)(=O)O)cc4cc(S(=O)(=O)O)cc(S(=O)(=O)O)c34)cc2)cc1)Nc1ccc(C(=O)Nc2ccc(C(=O)Nc3cc(S(=O)(=O)O)cc4cc(S(=O)(=O)O)cc(S(=O)(=O)O)c34)cc2)cc1`, the results for the Activity in [2], in data set [7] and in data set [13] were 30%, “Non-Toxic” and “Non-Toxic”, respectively. Moreover, the negative-log EC50 (pEC50) in [5] is 4.72. For the same compound, the result in data set [8], in [9], in data set [10], in data set [11] and in data set [12] was inactive. Further, the result in data set [6] was Active.

Consider `O=C(Nc1cccc(C(=O)Nc2cc(C(=O)Nc3ccc(S(=O)(=O)O)c4cc(S(=O)(=O)O)cc(S(=O)(=O)O)c34)ccc2F)c1)Nc1cccc(C(=O)Nc2cc(C(=O)Nc3ccc(S(=O)(=O)O)c4cc(S(=O)(=O)O)cc(S(=O)(=O)O)c34)ccc2F)c1`, for which the pKd in data set [1] was 8.81.

For the compound `Nc1ccc(C(=O)Nc2cc(S(=O)(=O)O)cc3cc(S(=O)(=O)O)cc(S(=O)(=O)O)c23)cc1`, the result in data set [6] was inactive.

In the case of `O=C(Nc1cccc(C(=O)Nc2ccc(S(=O)(=O)O)c3cc(S(=O)(=O)O)cc(S(=O)(=O)O)c23)c1)Nc1cccc(C(=O)Nc2ccc(S(=O)(=O)O)c3cc(S(=O)(=O)O)cc(S(=O)(=O)O)c23)c1`, the pKd in [1] was 7.58.

As to `O=C(Nc1ccc(C(=O)Nc2cccc(C(=O)Nc3cc(S(=O)(=O)O)cc4cc(S(=O)(=O)O)cc(S(=O)(=O)O)c34)c2)cc1)Nc1ccc(C(=O)Nc2cccc(C(=O)Nc3cc(S(=O)(=O)O)cc4cc(S(=O)(=O)O)cc(S(=O)(=O)O)c34)c2)cc1`, the results for the Activity in [2] and in data set [4] were -50% and “Non-Toxic”, respectively. Also, the inhibition entry in [3] was “Active”. For the same compound, the negative logarithm of the EC50 (pEC50) in data set [5] was 4.77.

On to `O=C(Nc1cc(C(=O)Nc2ccc(S(=O)(=O)O)cc2S(=O)(=O)O)cc(C(=O)Nc2ccc(S(=O)(=O)O)cc2S(=O)(=O)O)c1)Nc1cc(C(=O)Nc2ccc(S(=O)(=O)O)cc2S(=O)(=O)O)cc(C(=O)Nc2ccc(S(=O)(=O)O)cc2S(=O)(=O)O)c1`, for which the pKd in data set [1] was 8.33.

`Cc1ccc(C(=O)Nc2ccc(S(=O)(=O)O)c3cc(S(=O)(=O)O)cc(S(=O)(=O)O)c23)cc1NC(=O)c1cccc(NC(=O)Nc2cccc(C(=O)Nc3cc(C(=O)Nc4ccc(S(=O)(=O)O)c5cc(S(=O)(=O)O)cc(S(=O)(=O)O)c45)ccc3C)c2)c1` [SURAMIN]: the Activity result in data set [7] and in [13] was “Non-Toxic” throughout. Besides, the negative-log EC50 (pEC50) in data set [5] was 4.82. Also, the outcome in data set [8], in data set [9], in data set [10] and in data set [11] was inactive. For the same compound, the outcome in [6] was Active.
